Converted amounts (≈) assume the structure as drawn. The source made the active and inactive calls. The rule behind the calls is not given here.
Tests used:
Murine hepatitis virus [1] = test: Antiviral activity against murine hepatitis virus-A59 infected in BALB/c mouse assessed as reduction in mortality at 10 to 200 mg/kg, po administered once daily one hour post infection and measured after 23 days; format: functional, organism-based; conditions: dose 10-200 mg/kg, time 23.0 day
Method in brief: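 After intranasal MHV-A59 inoculation (30 μL, TCID50 = 10−7.125/100 μL), 3–4-week-old male BALB/c mice received oral drug or vehicle once daily from 1 hpi for four days, 12 per group. The remaining mice were monitored daily for body weight, clinical signs and death until 23 dpi; survival curves were plotted.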

Murine hepatitis virus [2] = test: Antiviral activity against murine hepatitis virus-A59 infected in BALB/c mouse assessed as inhibition of viral titer in lungs at 200 mg/kg, po administered once daily one hour post infection and measured after 3 days by qRT-PCR analysis; format: functional, organism-based; conditions: time 3.0 day
Method in brief: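 SPF male BALB/c mice aged 3–4 weeks were put under isoflurane and inoculated intranasally with 30 μL MHV-A59 (TCID50 = 10−7.125/100 μL) in PBS. Oral dosing once daily in 15% Cremophor EL/82.5% PBS/2.5% DMSO started at 1 hpi and ran for four days; groups had 12 mice. At 3 dpi, 4 mice per group were killed and lung and liver M-gene copies measured by qRT-PCR.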

Murine hepatitis virus [3] = test: Antiviral activity against murine hepatitis virus-A59 infected in BALB/c mouse assessed as alleviation of necrotic debris in lungs at 200 mg/kg, po administered once daily one hour post infection and measured after 3 days by H&E staining based analysis; format: functional, organism-based; conditions: time 3.0 day
Method in brief: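 In male BALB/c mice (3–4 weeks), MHV-A59 was given intranasally (30 μL, TCID50 = 10−7.125/100 μL). Oral dosing once daily in a Cremophor EL/PBS/DMSO vehicle began at 1 hpi and lasted four days. At 3 dpi, lungs and livers from 4 mice per group were fixed in zinc formalin and paraffin-embedded. Sections of about 4 μm were stained with H&E and examined at 200× and 400×.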

Murine hepatitis virus [4] = test: Antiviral activity against murine hepatitis virus-A59 infected in BALB/c mouse assessed as reduction in IL-1beta production in liver at 10 to 100 mg/kg, po administered once daily one hour post infection and measured after 3 days by ELISA analysis; format: functional, organism-based; conditions: dose 10-100 mg/kg, time 3.0 day
Method in brief: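 MHV-A59 was inoculated intranasally into male BALB/c mice (30 μL, TCID50 = 10−7.125/100 μL), with oral dosing once daily from 1 hpi for four days. At 3 dpi, 0.1 g lung or liver from 4 mice per group was homogenized in 0.9 mL water at 4 °C and centrifuged. Supernatant IFN-β was read by ELISA; TNF-α, IFN-γ, IL-1β, IL-6 and CXCL10 by multi-analyte kit, with OD 450 nm against standards.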

[5] = Solubility of the compound; format: physicochemical
[6] = Drug distribution in BALB/c mouse kidney assessed as hydrolyzed GS-441524 metabolite at 200 mg/kg, po administered as single dose and measured after 1 hrs by LC-MS/MS analysis; format: ADME, organism-based; conditions: in vivo
Canine coronavirus = test: Antiviral activity against Canine coronavirus infected in CRFK cells assessed as reduction in viral copy pre-infected with cells for 1 hrs followed by compound addition and measured after 48 hrs by RT-qPCR analysis; format: functional, organism-based; conditions: Alphacoronavirus 1, CRFK
Method in brief: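 CRFK cells (CCoV, FIPV) or ST cells (TGEV) were grown in DMEM with 10% FBS at 37 °C, 5% CO2. At 80% confluence they were washed in serum-free medium and infected at MOI 0.01 for 1 h at 37 °C. Compounds were then added at 0.1–100 μmol/L, with DMSO as blank. After 48 h, cells and supernatants were analysed by qRT-PCR. Inhibition came from viral copy number, and EC50 from curve fitting.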

Compound: CC(C)Cc1ccc(C(C)C(=O)OC[C@H]2O[C@@](C#N)(c3ccc4c(N)ncnn34)[C@H](O)[C@@H]2O)cc1 (some centres not stated)
- Activity (Murine hepatitis virus [1]): Active
- Activity (Murine hepatitis virus [2]): Active
- Activity (Murine hepatitis virus [3]): Active
- Activity (Murine hepatitis virus [4]): Active
- solubility [5]: 49.9 µM (≈ 23.9 µg/mL)
- Drug uptake [6]: Active
- EC50 (Canine coronavirus): 1410 nM

— ChEMBL document CHEMBL5346886 (Eur J Med Chem, 2023)
